Thrombin inh: inhibitors of human thrombin; P00734; alpha-thrombin, Boc-VPR-AMC fluorogenic substrate cleavage; inhibition, % at 5 µM; 220,000 tested, 0.26% active; AID 1046;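 active = inhibition at or above 40%; inactive = inhibition below 40%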;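 also: 0% = enzyme with no compound and 100% = wells without enzyme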
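System – human alpha-thrombin · Medium – pH 7.5 Tris (50 mM) with NaCl 150 mM, Tween 20 0.05% · Compound – single-point dosing at 5 µM, 0.2% DMSO · Incubation – enzyme reaction carried out at room temperature · Technique – fluorescence of released AMC, ex 355 nm, em 460 nm · Read-out basis – % inhibition of thrombin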
FXIa inh 1536: inhibitors of human coagulation factor XIa; purified FXIa, Boc-Glu-Ala-Arg-AMC fluorogenic substrate; inhibition, % at 5 µM; 220,000 tested, 0.14% active; AID 798;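 active = inhibition of at least 40%; inactive = inhibition below 40%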;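 also: fluorescence of freed AMC excited at 355 nm; 0% = enzyme without compound and 100% = no enzyme blank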
Target sequence (P03951 19-387 limits assumed): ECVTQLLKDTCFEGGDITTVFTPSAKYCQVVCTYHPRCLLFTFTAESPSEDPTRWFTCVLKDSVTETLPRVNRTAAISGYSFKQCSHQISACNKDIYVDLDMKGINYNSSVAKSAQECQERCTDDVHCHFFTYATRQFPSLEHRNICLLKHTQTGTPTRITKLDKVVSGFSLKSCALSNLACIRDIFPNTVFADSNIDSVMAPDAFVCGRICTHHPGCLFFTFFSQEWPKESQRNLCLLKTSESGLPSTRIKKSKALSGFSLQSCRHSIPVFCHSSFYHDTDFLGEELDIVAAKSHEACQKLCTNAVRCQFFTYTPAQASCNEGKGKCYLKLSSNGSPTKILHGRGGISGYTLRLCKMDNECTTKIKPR
Target sequence (P03951 388-625 limits assumed): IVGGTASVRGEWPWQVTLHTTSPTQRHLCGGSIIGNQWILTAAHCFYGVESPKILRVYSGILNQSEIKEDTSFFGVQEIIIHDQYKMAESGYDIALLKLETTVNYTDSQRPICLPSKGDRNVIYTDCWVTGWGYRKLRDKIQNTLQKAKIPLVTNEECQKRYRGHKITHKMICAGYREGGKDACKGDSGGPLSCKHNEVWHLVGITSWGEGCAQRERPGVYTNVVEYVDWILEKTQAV
AHR act: human AHR activation | P35869 | 320,000 tested, 2.5% active | AHR-responsive luciferase reporter cells, luminescence | activation, % at 5 µM; in the data active = activation above about 47%;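 also: 0% = vehicle wells and 100% = reference agonist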
FXIIa inh: blocks human coagulation factor XIIa protease activity | P00748 | AID 800 | purified FXIIa, Boc-QGR-AMC fluorogenic substrate, 2 h | 220,000 tested, 0.3% active | inhibition, % at 5 µM; in the data active = inhibition above about 40%;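 also: 0% = enzyme with no compound and 100% = blank without enzyme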
KLK5 inh: blocks human kallikrein 5 protease activity; 210,000 tested, 0.59% active; recombinant hK5, fluorogenic AMC substrate cleavage; AID 873; Q9Y337; inhibition, % at 5 µM;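 active = inhibition of 40% or more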;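 also: 0% = enzyme controls without compound and 100% = no-enzyme blanks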
STAT3 activator: activators of IL-6 induced STAT3 signaling. U3A cells, IL-6 STAT3-luciferase reporter, luminescence; 100% = signal with IL-6 EC80 alone. activation (% of control), % at 5.6 µM. 190,000 tested, 0.91% active;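 active = activation above the screen-wide mean of compound activation plus 3 SD, cut at about 130% in these data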;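 also: 0% = background luminescence of wells with medium and substrate only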
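Assay system – human STAT1-deficient U3A cells with stable STAT3-luciferase reporter · Also added – IL-6 (33 ng/mL) · Schedule – compound 1 h, then IL-6 6 h at 37 °C · Technique – reporter luminescence signal · Evaluation – % activation versus median of IL-6-stimulated wells · Benchmarks – IL-6-only wells as 100% reference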
Numbers without * were called inactive; . = not tested or not shown. A selection: hits, their analogues and other compounds. The true share with any hit is near 3.5%.

SMILES	Thrombin inh	FXIa inh 1536	AHR act	FXIIa inh	KLK5 inh	STAT3 activator
Cc1ccc(Cl)cc1NS(=O)(=O)c1c(C)[nH]c(=O)[nH]c1=O	103.9*	-2.8	-0.5	-0.2	30.1	94.2
CCCNc1nc(Nc2ccc(C)cc2)nc(N2CCCC2)n1	-22.4	2.4	50.1*	-3.1	-2.7	76.4
C=CCNc1nc(NCCO)nc(N2CCCC2)n1	-13.1	4.3	65.5*	19.4	-2.8	107.2
Cc1ccc2oc3c(SCc4nc5ccccc5[nH]4)nc(C)nc3c2c1	.	.	24.4	.	.	.
Clc1cccc(-c2nnc(-c3ccccc3)o2)c1	-4.0	-23.6	65.3*	1.3	-15.7	72.5
CCOC(=O)CSc1nnc(CNC(=O)c2ccc(S(=O)(=O)N3CCOCC3)cc2)n1C	-0.1	5.6	-0.8	-8.4	-24.4	100.8
CCN(C(=O)Cn1ccc(C(F)(F)F)n1)c1c(N)n(Cc2ccccc2)c(=O)[nH]c1=O	.	.	-0.8	.	.	.
C(=N\n1cnnc1)/c1cccc(OCCOc2ccccc2)c1	-3.0	-3.4	64.0*	11.3	-2.9	102.1
CCN(CC)c1ccc2cc(-c3nc4ccccc4[nH]3)c(=O)oc2c1	6.5	5.2	6.7	14.5	4.1	21.4
Cc1[nH]n(-c2ccc([N+](=O)[O-])cc2)c(=O)c1N=Nc1nc2ccccc2s1	.	.	.	.	.	162.6*
Nc1ncnc2nc(SCCN3CCCCC3)[nH]c12	76.2*	-10.3	-1.9	-2.8	-18.1	101.8
O=C(Nc1nnc(C2CC2)s1)c1n[nH]c(=O)c2ccccc12	-4.0	1.6	65.2*	4.1	-0.6	.
Cn1c(/C(C#N)=C(\O)c2ccc(Cl)s2)nc2ccccc21	.	.	64.9*	.	.	.
Cc1cc(F)ccc1S(=O)(=O)Nc1ncnc2sc3c(c12)CCC3	1.6	41.1*	27.9	23.3	11.2	93.4
Cc1c(C(=O)N2CCCCC2C)sc2ncnc(N3CCc4ccccc4C3)c12 (stereo unspecified)	6.7	-0.2	5.4	7.7	-5.0	103.8
COc1ccc(C(=O)N/C(=C\c2ccccc2)C(=O)N2CCOCC2)cc1	.	.	1.7	.	.	.
NC(=O)C1CCN(S(=O)(=O)c2cccc(S(=O)(=O)N3CCCCC3)c2)CC1	4.1	4.5	-2.3	17.3	6.9	97.7
CC(NC(=O)Nc1ccc2c(c1)OCO2)C1CCCO1 (stereo unspecified)	-0.4	-0.4	65.6*	14.1	-12.4	102.3
CCc1nc(SCC(=O)c2ccc3c(c2)OCCO3)c2ccccc2n1	6.5	8.4	3.3	8.9	11.6	88.0
O=C(Nc1ccccc1)Nc1nnc(-c2cccs2)s1	-13.5	-3.5	114.9*	3.6	-5.8	92.8
COc1cc(C2c3c(oc4ccccc4c3=O)C(=O)N2Cc2ccco2)ccc1O (stereo unspecified)	-0.8	-27.2	0.4	6.9	1.3	96.1
CC(=O)c1ccc(NC(=S)Nc2cccc3cnccc23)cc1	18.9	64.6*	14.2	11.0	13.5	.
CC(C)Cn1nc(C(=O)NCc2ccccc2CN2CCCC2)c2ccccc2c1=O	.	.	1.1	.	.	.
CCN(C(=O)CSc1nc2n[nH]c(C)c2c(=N)n1-c1ccc(Cl)c(C)c1)c1cccc(C)c1	.	.	24.3	.	.	.
COc1ccc(CN(C)C(=O)C2CCN(S(=O)(=O)c3cccs3)CC2)cc1F	.	.	-1.3	.	.	.
SMILES	Thrombin inh	FXIa inh 1536	AHR act	FXIIa inh	KLK5 inh	STAT3 activator
C=CCOC(=O)C1=C(C)N=C2SCCC(=O)N2C1c1cccs1 (stereo unspecified)	3.7	7.7	-3.4	71.4*	8.7	96.3
Cc1nn(CC2CC2)c(=O)n1-c1ccc(Oc2ccccc2)cc1	2.7	-3.7	3.5	-1.1	-17.4	98.0
O=C(c1ccc(Cl)c(S(=O)(=O)N2CCCCC2)c1)N1CCCC(C(F)(F)F)C1 (stereo unspecified)	.	.	2.3	.	.	.
C=C(C)CN=c1scc(C)n1/N=C/c1ccco1	8.9	4.2	13.3	9.8	43.0*	90.7
CCC(=O)n1nc(-c2cccnc2)nc1NCc1ccc(OC)cc1	99.6*	-0.7	15.0	9.1	1.2	101.6
CCC(=O)c1ccc(OCC(=O)NCCc2ccccn2)cc1	-18.2	-8.9	28.5	4.3	-6.1	103.5
C(=N\Nc1nc2ccccc2[nH]1)/c1ccc2c(c1)OCO2	-4.7	3.9	.	8.2	-14.8	91.3
O=C(CSc1nc2ccccc2c(=O)[nH]1)c1cccs1	-6.4	1.7	5.9	12.7	2.1	89.1
Cc1ccc(NC(=O)COc2ccc(Br)cc2CO)cc1	-1.7	1.6	0.2	8.8	-10.3	90.2
CCOC(=O)C1CCN(C(=O)c2ccc3nc(-c4ccc(OC)cc4)c(-c4ccc(OC)cc4)nc3c2)CC1	.	.	0.1	.	.	.
CC(C)N(C(=O)[C@H]1CC(CC(=O)NCC23CC4CC(CC(C4)C2)C3)C(=O)N2CCc3c([nH]c4ccccc34)[C@]12C)C(C)C (stereo partly specified)	.	.	1.0	.	.	.
Cc1cccc(NC(=O)N2CCCC2C(=O)Nc2ccccc2)c1 (stereo unspecified)	-6.7	1.3	-0.8	9.0	1.2	99.7
O=C(N/N=C/c1cccc2ccccc12)c1cccnc1	.	.	53.5*	.	.	.
O=C1c2ccccc2C(=O)N1CCCCCCc1ccccc1	.	.	-0.3	.	.	.
COc1cccc(-c2nnc(NC(=O)c3ccc4ncsc4c3)o2)c1	7.7	18.0	26.9	13.7	-23.7	93.7
Cc1ccc(C(=O)Nc2ccccc2Oc2ccccc2)cc1[N+](=O)[O-]	-2.2	-7.7	73.5*	-3.8	-12.8	105.5
CCc1ccc(NC(=O)Cn2c(SC)nc3ccccc32)cc1	-1.4	4.3	77.6*	14.7	-1.0	112.2
c1ccc(-c2nnc(-c3ccccc3)o2)cc1	-1.5	4.4	58.8*	9.9	-0.7	98.7
COc1ccccc1-c1nc2ccccc2nc1-c1ccccc1OC	-6.6	-5.5	-2.1	5.1	-15.8	108.6
CCCOc1ccc(CN(CCO)CCO)cc1[N+](=O)[O-]	0.4	4.0	23.1	6.2	-22.4	133.0*
COC(=O)c1ccccc1NS(=O)(=O)c1ccc2c3c(cccc13)C(=O)N2	.	.	-2.4	.	.	113.1
CC1=NN(CCc2ccccn2)C(=O)CC1	.	.	3.4	.	.	.
COc1cccc(/C=N/Nc2nc3ccccc3n3cnnc23)c1	3.4	6.5	57.5*	11.2	-4.0	97.5
CN(c1ccccc1)S(=O)(=O)c1cccc(NC(=O)c2ccc(Cl)c([N+](=O)[O-])c2)c1	.	.	5.8	.	.	.
COc1ccc(OCC(=O)N/N=C(\C)c2ccc(-n3ccnc3)cc2)cc1	-3.0	6.5	55.1*	7.5	-20.3	101.0
SMILES	Thrombin inh	FXIa inh 1536	AHR act	FXIIa inh	KLK5 inh	STAT3 activator
Cc1ccc(N2NC(C)(c3cccs3)NC2=S)cc1 (stereo unspecified)	-5.4	-1.2	52.4*	1.7	-5.8	93.5
COc1ccc(-c2nc3c(Br)c(N)c(Br)cc3o2)cc1	-3.2	-1.6	48.6*	-13.4	6.9	177.8*
Cc1ccc(C)c(C(=O)NC(C)c2ccc(-n3ccnc3)cc2)c1 (stereo unspecified)	.	.	78.2*	.	.	.
NNC(=O)c1ccc(COc2cccc3ccccc23)o1	-9.5	0.6	68.8*	0.7	-7.4	.
CC(C)[C@H](NC(=O)c1ccccc1Cl)C(=O)OCC(=O)N1CCCCC1	.	.	0.7	.	.	.
CC(=O)N/C(=C\c1ccccc1)C(=O)OCC(=O)N(C)C1CCCCC1	10.1	4.8	0.7	18.0	44.3*	104.9
CCOC(=O)C(=CNc1cccc(C)c1C)C(=O)OCC	45.1*	-8.8	-1.9	18.8	7.2	74.2
Nc1ccc(-c2nc3ccc(N)cc3[nH]2)cc1	-33.0	-7.8	7.7	-15.1	-40.8	114.2

Source: PubChem BioAssay
